Assay results as given in ChEMBL document CHEMBL4831490, “Silyl resveratrol derivatives as potential therapeutic agents for neurodegenerative and neurological diseases” (Eur J Med Chem, 2021).
≈ marks a conversion by molar mass, not a printed value. Calls of active or inactive are those of the source. The calls are words filed in the database; no cut-off is given here.

Assays:
RAW264.7 [1] = assay: Antiinflammatory activity in mouse RAW 264.7 cells assessed as decrease in LPS-induced TNF-alpha production at 10 uM measured after 24 hrs by ELISA; assay type: functional, cell-based
In short: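 RAW 264.7 macrophages, 5 × 10⁵ per well, given compound at 10 µM then stimulated with LPS (final 100 ng/mL). TNF-α in supernatants after 24 h measured by ELISA with capture/biotinylated detection antibody pairs.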

[2] = Toxicity in 3hpf zebrafish AB embryo assessed as median lethal dose measured 96 hpf; design: species or system Danio rerio; conditions: in vivo
In short: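 AB zebrafish embryos collected 3 hpf, 20 per well in E3 medium with graded compound concentrations, kept at 28.5 °C to 96 hpf. LC50 was fitted as a sigmoid to mortality. NOEC/LOEC used >20% mortality as the effect. Negative control was 0.1% DMSO in triplicate; DEAB (0.1 µM–1 mM) served as positive control.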

[3] = Toxicity in 3hpf zebrafish AB embryo assessed as NOAEL measured 96 hpf; design: species or system Danio rerio; conditions: in vivo, 96 h
In short: (§1)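 Zebrafish AB embryos collected at 3 hpf, 20 per well, in E3 medium with graded compound concentrations. Incubated 28.5 °C for 93 h further (to 96 hpf), mortality scored. NOEC/LOEC defined by mortality above 20%. Controls: 0.1% DMSO, three replicates; DEAB at 5 concentrations.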

[4] = Toxicity in 3hpf zebrafish AB embryo assessed as LOAEL measured 96 hpf; design: species or system Danio rerio; conditions: in vivo, 96 h; in short: as §1
SH-SY5Y [5] = assay: Neuroprotective activity against H2O2-induced oxidative stress in human SH-SY5Y cells assessed as increase in cell viability at 10 uM pretreated with H2O2 for 10 mins followed by compound treatment and measured after 24 hrs by MTT assay; assay type: functional, cell-based
RAW264.7 [6] = assay: Antiinflammatory activity in mouse RAW 264.7 cells assessed as decrease in LPS-induced IL-6 production at 10 uM measured after 24 hrs by ELISA; assay type: functional, cell-based
In short: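 RAW 264.7 macrophages, 5 × 10⁵ per well, compound added then stimulated with LPS (final 100 ng/mL) or left unstimulated; IL-6 in supernatant measured after 24 h by sandwich ELISA with capture/biotinylated detection antibodies.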

SH-SY5Y [7] = assay: Cytotoxicity against human SH-SY5Y cells assessed as reduction in cell viability at 10 uM measured after 24 hrs by MTT assay relative to control; assay type: cell-based
In short: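 SH-SY5Y cells grown in DMEM-F12 with 10% iFBS on collagen-pretreated plates; 2 × 10⁴ cells per well, left 24 h before compound in DMSO (final 1% DMSO) at 1, 10 and 100 µM. Viability by MTT 24 h after addition; mean and SD of at least eight readings from various experiments.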

Danio rerio = species on record: Danio rerio; assay: Neuroprotective activity against PTZ-induced neuronal damage in 5 dpf zebrafish AB larvae assessed as effect on AChE activity at 10 uM pretreated for 1 hr followed by removal of medium and subsequent addition of fresh medium containing PTZ and compounds measured after 6 hrs by Ellman's method; assay type: functional, organism-based; conditions: time 7.0 hrs
In short: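 Zebrafish AB larvae at 120 hpf, five per well, ten replicates, two independent experiments. Pretreated 1 h at 26 °C with compound (10 µM) in water with 0.1% DMSO, then after a media change kept 6 h at 26 °C with compound plus 5 mM PTZ. Physostigmine (20 µM) was the control inhibitor. Homogenate supernatant assayed by Ellman method; activity normalized to BCA protein, as % of control.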

SH-SY5Y [8] = assay: Neuroprotective activity against H2O2-induced oxidative stress in human SH-SY5Y cells assessed as increase in cell viability at 100 uM pretreated with H2O2 for 10 mins followed by compound treatment and measured after 24 hrs by MTT assay relative to control; assay type: functional
[9] = Stability of the compound in human SH-SY5Y cells assessed as parent compound remaining measured after 72 hrs; assay type: ADME; conditions: read-out: Stability
In short: (§2)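 Compound incubated 72 h in PBS 1x (pH 7.4) or in SH-SY5Y culture medium; percentage of compound remaining determined.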

[10] = Stability of the compound in PBS buffer assessed as parent compound remaining measured after 72 hrs; assay type: physicochemical; conditions: read-out: Stability; in short: as §2
[11] = Aqueous solubility of the compound; assay type: physicochemical
RAW264.7 [12] = assay: Antiinflammatory activity in mouse RAW 264.7 cells assessed as inhibition of LPS-induced nitric oxide production at 10 uM measured after 24 hrs by Griess reagent assay; assay type: functional, cell-based
In short: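 NO in 24 h culture supernatants of LPS-stimulated RAW 264.7 cells (compound 10 µM, LPS final 100 ng/mL) estimated indirectly as nitrite concentration.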

Mus musculus [13] = assay: Neuroprotective activity in C57BL/6 mouse model of 3-NP-induced intoxication assessed as reduction in truncal dystonia at 20 mg/kg, ip measured after 5 days relative to control; assay type: functional; design: scale not given: the % may be the effect or the level left; conditions: time 5 day, in the assay text read “overall motor score” for “truncal dystonia”
In short: (§3)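 C57BL/6 mice, 12 weeks old, n = 7 per group. 3-NP given i.p. twice daily, 10 h apart: 4 × 20, 4 × 40, 2 × 60 mg/kg (cumulative 360 mg/kg over 5 days). Compound 20 mg/kg i.p. in 13% hydroxypropyl-β-cyclodextrin with 2% Tween-80, given just before each morning 3-NP dose. Weight and motor scoring done before injections, last one 3 h after final 3-NP dose. Rotarod latency to fall read after the 360 mg/kg cumulative dose.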

[14] = Hydrolytic stability of the compound in mouse serum assessed as parent compound remaining measured after 24 hrs; assay type: ADME, cell-free; conditions: read-out: Stability
In short: (§4)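 Hydrolytic stability measured in mouse serum at 1 h and 24 h.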

Mus musculus [15] = assay: Neuroprotective activity in C57BL/6 mouse model of 3-NP-induced intoxication assessed as improvement in latency to fall at 20 mg/kg, ip by rotarod test relative to control; assay type: functional; in short: as §3
Mus musculus [16] = assay: Neuroprotective activity in C57BL/6 mouse model of 3-NP-induced intoxication assessed as effect on body weight at 20 mg/kg, ip measured after 5 days (91.4 %); assay type: functional; conditions: time 5 day; in short: as §3
Mus musculus [17] = assay: Neuroprotective activity in C57BL/6 mouse model of 3-NP-induced intoxication assessed as reduction in IL6 production at 20 mg/kg, ip by sandwich ELISA
Mus musculus [18] = assay: Immunosuppressive activity in MOG (35 to 55 residues)/pertussis toxin-induced experimental autoimmune encephalomyelitis C57BL/6 mouse model assessed as reduction in clinical scores at 20 mg/kg, ip starting from 20 days post disease progression and administered for 2 weeks; assay type: functional, organism-based
[19] = Hydrolytic stability of the compound in mouse serum assessed as parent compound remaining measured after 1 hr; assay type: ADME, cell-free; conditions: read-out: Stability; in short: as §4
Mus musculus [20] = assay: Antioxidant activity in C57BL/6 mouse model of 3-NP-induced oxidative stress assessed as increase in SOD2 mRNA expression at 20 mg/kg, ip by qRT-PCR method; assay type: functional, organism-based; in short: as §3

In the case of `CC[Si](CC)(CC)Oc1cc(O)cc(/C=C/c2ccc(O)cc2)c1`, the Activity (RAW264.7 [1]) is reported as “Active”.
For `CC(C)[Si](Oc1ccc(/C=C/c2cc(O)cc(O[Si](C(C)C)(C(C)C)C(C)C)c2)cc1)(C(C)C)C(C)C`, the LC50 at 96 h [2] was over 1000 µM, the NOAEL [3] was over 1000 µM and the LOAEL [4] was 1000 µM. The Activity (SH-SY5Y [5]) was “Active”, the Activity (RAW264.7 [1]) was “Active” and the Activity (RAW264.7 [6]) was “Active”.
In the case of `CC(C)[Si](Oc1cc(O)cc(/C=C/c2ccc(O)cc2)c1)(C(C)C)C(C)C`, the Activity (SH-SY5Y [5]) is reported as “Active” and the Activity (SH-SY5Y [7]) is reported as over 50%.
With `CC(C)[Si](Oc1cc(/C=C/c2ccc(O[C@H]3O[C@@H](CO)[C@H](O)[C@@H](O)[C@@H]3O)cc2)cc(O[Si](C(C)C)(C(C)C)C(C)C)c1)(C(C)C)C(C)C` the LC50 at 96 h [2] was over 1000 µM, the NOAEL [3] was 1000 µM and the LOAEL [4] was 1000 µM.
In the case of `CCCC(=O)Oc1ccc(/C=C/c2cc(O[Si](CC)(CC)CC)cc(O[Si](CC)(CC)CC)c2)cc1`, the LC50 at 96 h [2] is reported as 407 µM, the NOAEL [3] is reported as 100 µM and the LOAEL [4] is reported as 1000 µM.
With `CC(C)[Si](Oc1cc(/C=C/c2ccc(O)cc2)cc(O[Si](C(C)C)(C(C)C)C(C)C)c1)(C(C)C)C(C)C` the Activity (Danio rerio) was “Active”, the Activity (SH-SY5Y [8]) was 100% and the Activity (SH-SY5Y [5]) was “Active”. The Activity (RAW264.7 [6]) was “Active”, the remaining at 72 h [9] was over 80% and the remaining at 72 h [10] was over 80%.
Compound `CCNC(=O)Oc1ccc(/C=C/c2cc(O[Si](C(C)C)(C(C)C)C(C)C)cc(O[Si](C(C)C)(C(C)C)C(C)C)c2)cc1` has an NOAEL [3] of 1000 µM and an LOAEL [4] of 1000 µM.
Compound `CC[Si](CC)(CC)Oc1ccc(/C=C/c2cc(O)cc(O[Si](CC)(CC)CC)c2)cc1` has an LC50 at 96 h [2] of 380 µM, an NOAEL [3] of 100 µM and an LOAEL [4] of 1000 µM. For the same compound, the Activity (Danio rerio) was “Active”, the Activity (SH-SY5Y [5]) was “Active” and the Activity (RAW264.7 [1]) was “Active”.
In the case of `CC(C)(C)[Si](C)(C)Oc1cc(/C=C/c2ccc(O)cc2)cc(O[Si](C)(C)C(C)(C)C)c1`, the Activity (SH-SY5Y [5]) is reported as “Active” and the Activity (RAW264.7 [1]) is reported as “Active”.
For `CCCCCCCC(=O)OC[C@H]1O[C@@H](Oc2cc(O)cc(/C=C/c3ccc(O)cc3)c2)[C@H](O)[C@@H](O)[C@@H]1O`, the NOAEL [3] was 1 µM, the LOAEL [4] was 10 µM and the Activity (RAW264.7 [1]) was “Active”.
With `CC(C)[Si](Oc1ccc(/C=C/c2cc(O)cc(O)c2)cc1)(C(C)C)C(C)C` the Activity (SH-SY5Y [5]) was “Active” and the Activity (SH-SY5Y [7]) was over 50%.
With `Oc1ccc(/C=C/c2cc(O)cc(O)c2)cc1` [RESVERATROL] the solubility [11] was 50 µg/mL (≈ 219 µM), the LC50 at 96 h [2] was over 1000 µM and the NOAEL [3] was 1000 µM. For the same compound, the LOAEL [4] was over 1000 µM and the Activity (Danio rerio) was “Active”.
`CC[Si](CC)(CC)Oc1cc(/C=C/c2ccc(O)cc2)cc(O[Si](CC)(CC)CC)c1` gave an LC50 at 96 h [2] of 475 µM, an NOAEL [3] of 100 µM and an LOAEL [4] of 1000 µM. The Activity (Danio rerio) was “Active”, the Activity (RAW264.7 [1]) was “Active” and the inhibition (RAW264.7 [12]) was “Active”.
For `CC[Si](CC)(CC)Oc1ccc(/C=C/c2cc(O)cc(O)c2)cc1`, the Activity (RAW264.7 [1]) was “Active”.
Work on `CC(C)[Si](Oc1ccc(/C=C/c2cc(O[C@@H]3O[C@H](CO)[C@@H](O)[C@H](O)[C@H]3O)cc(O[Si](C(C)C)(C(C)C)C(C)C)c2)cc1)(C(C)C)C(C)C` yielded an LC50 at 96 h [2] of over 1000 µM, an NOAEL [3] of 1000 µM and an LOAEL [4] of 1000 µM. It also gave a remaining at 72 h [9] of over 80% and a remaining at 72 h [10] of over 80%.
In the case of `CC(C)(C)[Si](C)(C)Oc1cc(O)cc(/C=C/c2ccc(O)cc2)c1`, the Activity (SH-SY5Y [5]) is reported as “Active” and the Activity (SH-SY5Y [7]) is reported as over 50%.
Work on `CCCCCCCC(=O)OC[C@@H]1O[C@H](Oc2ccc(/C=C/c3cc(O[Si](C(C)C)(C(C)C)C(C)C)cc(O[Si](C(C)C)(C(C)C)C(C)C)c3)cc2)[C@@H](O)[C@H](O)[C@H]1O` yielded an LC50 at 96 h [2] of 407 µM, an NOAEL [3] of 100 µM and an LOAEL [4] of 1000 µM. For the same compound, the Activity (Mus musculus [13]) was 26.5%, the Activity (Danio rerio) was “Active” and the remaining at 24 h [14] was 15%. The Activity (Mus musculus [15]) was 10%, the Activity (Mus musculus [16]) was 94.8% and the Activity (Mus musculus [17]) was “Active”. The remaining at 72 h [9] was over 80%, the Activity (Mus musculus [18]) was “Active” and the remaining at 1 h [19] was 75%. For the same compound, the remaining at 72 h [10] was over 80% and the Activity (Mus musculus [20]) was “Active”.
Compound `CCCCCCCC(=O)OC[C@H]1O[C@@H](Oc2cc(/C=C/c3ccc(O[Si](C(C)C)(C(C)C)C(C)C)cc3)cc(O[Si](C(C)C)(C(C)C)C(C)C)c2)[C@H](O)[C@@H](O)[C@@H]1O` has an LC50 at 96 h [2] of 407 µM, an NOAEL [3] of 100 µM and an LOAEL [4] of 1000 µM.
In the case of `CC(C)(C)[Si](C)(C)Oc1ccc(/C=C/c2cc(O)cc(O[Si](C)(C)C(C)(C)C)c2)cc1`, the Activity (SH-SY5Y [5]) is reported as “Active” and the Activity (RAW264.7 [1]) is reported as “Active”.
